An excerpt weighted towards active compounds, which were near 2.9% of everything screened.
Apaf1 inhib = inhibitors of human Apaf-1 apoptosome; O14727; reconstituted apoptosome caspase-3 activity, DEVD-Rh110 fluorescence; inhibition, % at 20 µM; 330,000 compounds, 0.71% hits; AID 489030; active = inhibition of at least 40% at 20 µM;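 also: plate controls were DMSO wells for no effect and DEVD-CHO caspase inhibitor wells for full effect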
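System: reconstituted apoptosome with Apaf-1, cytochrome c, caspase-9, procaspase-3, dATP; Signal: Rh110 fluorescence intensity; Schedule: 30 min compound preincubation, 50 min activation, room temperature; Reagent: cytochrome c trigger plus (Z-DEVD)2-Rh110 caspase-3 substrate.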
UBC13 polyUb = blocks human UBC13 polyubiquitin chain formation; 330,000 compounds, 0.47% hits; P61088; TR-FRET; inhibition, % at 20 µM; in the data active = inhibition above about 45%, passing the limit was not always enough; inconclusive = no clear call, values can overlap the other calls
MEKK3 PB1 HTS = modulators (inhibitors or enhancers) of MEK5 binding to human MEKK3 PB1 domain. Q99759. bead-based flow cytometry, Alexa488-MEK5 binding to MEKK3; actives lie on both sides; 0 = blocked by unlabeled MEK5, 100 = vehicle. binding response (% of control), % at 10 µM. 290,000 compounds, 1.4% hits;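 active = binding response more than 3 SD above or below the average of its plate-row segment, actives on both sides; inconclusive = wells at one plate position flagged as instrument error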;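 also: Alexa488 bead fluorescence after subtracting the streptavidin-only scavenger bead signal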
Target sequence (Q99759 whole entry, looked up, the tested form may be a part): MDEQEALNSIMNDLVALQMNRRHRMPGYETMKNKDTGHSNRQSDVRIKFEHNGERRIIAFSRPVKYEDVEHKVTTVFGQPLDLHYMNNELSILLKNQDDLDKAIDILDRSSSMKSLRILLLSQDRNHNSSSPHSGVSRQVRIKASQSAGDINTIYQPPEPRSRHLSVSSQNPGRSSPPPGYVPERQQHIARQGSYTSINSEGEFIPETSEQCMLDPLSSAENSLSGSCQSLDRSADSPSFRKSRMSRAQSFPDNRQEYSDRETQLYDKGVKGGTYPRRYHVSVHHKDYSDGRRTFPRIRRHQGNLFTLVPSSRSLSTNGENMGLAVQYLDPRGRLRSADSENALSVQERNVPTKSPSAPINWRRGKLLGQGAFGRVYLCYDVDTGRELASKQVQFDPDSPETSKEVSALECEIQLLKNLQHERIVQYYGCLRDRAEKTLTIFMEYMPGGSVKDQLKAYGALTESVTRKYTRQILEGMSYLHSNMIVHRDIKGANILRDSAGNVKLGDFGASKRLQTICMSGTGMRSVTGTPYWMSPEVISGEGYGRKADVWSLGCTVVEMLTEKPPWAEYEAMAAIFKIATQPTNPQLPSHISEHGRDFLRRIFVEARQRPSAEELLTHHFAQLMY
MEKK2mut PB1 HTS = signal of MEK5 binding to mutant human MEKK2 PB1 domain; 290,000 compounds, 0.35% hits; percent response, % at 10 µM; bead flow cytometry, Alexa488-MEK5 binding to MEKK2 mutant; in the data active = percent response above about 24%, passing the limit was not always enough
MEKK2 WT-MEK5 = raises or lowers MEK5 binding to wildtype human MEKK2 PB1 domain; Q9Y2U5; bead flow cytometry, Alexa488-MEK5 binding to MEKK2 WT; actives lie on both sides; binding response (% of control), % at 10 µM; 290,000 compounds, 1.1% hits; in the data active = binding response below about 67% or above about 130%; inconclusive = no clear call, values can overlap the other calls; inactive = in between
* = called active by the depositor; ? = inconclusive; nt = not tested or not shown; [ ] = another dose, or the depositor's remark.

SMILES	Apaf1 inhib	UBC13 polyUb	MEKK3 PB1 HTS	MEKK2mut PB1 HTS	MEKK2 WT-MEK5
Cc1[nH]n(-c2ccccc2)c(=O)c1C(C[N+](=O)[O-])c1ccc(Cl)cc1 (stereo not given)	88.2*	-27.3	88.0	-3.0	91.0
CC(C)c1cc(CNC(=O)C2CCC(=O)N(CCc3ccc(Cl)cc3)C2)on1 (stereo not given)	-9.1	1.6	101.0	0.0	101.0
COc1cccc(NC(=O)c2cc(C(=O)Nc3cccc(OC)c3)n(C)n2)c1	41.0*	3.6	104.0	7.0	108.0
COc1ccc(NC(=O)CSc2nnnn2C2CC2)cc1S(=O)(=O)N1CCOCC1	-2.7	-9.6	nt	nt	nt
C=CCn1cc(/C=N/Nc2nc3ccccc3[nH]2)c2ccccc21	15.7	1.6	114.0	43.0	232.0*
CCOC(=O)c1c(S(=O)(=O)N(C)Cc2ccco2)c(C)n(C)c1C	-2.2	-3.5	30.0*[inhibitor]	-53.0	43.0*[inhibitor]
CC(C)N1C/C(=C/c2cccnc2)C(=O)/C(=C/c2cccnc2)C1	nt	nt	110.0	7.0	107.0
Cc1[nH][nH]c(=O)c1C(c1cc2c(cc1Br)OCO2)c1c(C)[nH][nH]c1=O	4.4	-9.3	103.0	36.0	23.0*
O=C(CSc1ccccc1F)NCCCN1CCCC1=O	-1.1	1.0	nt	nt	nt
CC1CCCCN1CCCNC(=O)C1CCN(c2nnc(-n3cccc3)s2)CC1 (stereo not given)	21.9	21.2	100.0	22.0	150.0*
COC(=O)CCC(=O)OC1(C)C(=O)C2=CN(c3ccc(OC)cc3)C(c3ccc(OC)cc3)=CC2=C(Br)C1=O (stereo not given)	27.1	-94.2	87.0	-1.0	-6.0*
N#Cc1c(NCCN)nc(NCc2ccccc2)c2c1CCN(Cc1ccccc1)C2	nt	nt	104.0	36.0*	169.0*
CCOc1cc(/C=N/NC(=O)c2ccc(-c3csc(Nc4ccc(C)cc4)n3)cc2)ccc1OCC(=O)O	nt	nt	80.0	-20.0	77.0
Cc1csc(NC(=O)c2c(O)c3c(n(CC(C)C)c2=O)CCCC3)n1	17.1	-8.2	99.0	-2.0	97.0
CCN(CC)c1ccc(-c2sc(Nc3ccccc3)n[n+]2-c2ccc(F)cc2)cc1	26.8	11.1	103.0	76.0*	33.0*
CC(C)(C)C(=O)OCCn1c(=O)c2cc3c(=O)n(CCOC(=O)C(C)(C)C)c(=O)c3cc2c1=O	14.9	-4.3	2.0*[inhibitor]	-16.0	2.0*[inhibitor]
CN(C)CC#CCC(O)(c1ccccc1)C1CCCCC1 (stereo not given)	0.9	12.1	104.0	5.0	109.0
Cc1cc(-c2ccccc2)nc(N/N=C/c2ccc(O)cc2O)n1	7.4	-22.6	108.0	6.0	111.0
O=c1cc(-c2ccco2)nc(SCc2cccc(Cl)c2)[nH]1	2.4	-6.4	99.0	-4.0	-8.0*
CN(C)CCCN(C(=O)c1cc(-c2cccs2)nc2ccccc12)c1nc2ccc(F)cc2s1	25.2	18.1	109.0	54.0*	203.0*
CSc1ncc(Cl)c(C(=O)Nc2ccccc2Br)n1	-14.8	1.5	96.0	-10.0	103.0
CC(C)(C)NCc1cc(Cl)ccc1OCc1cccs1	0.3	2.5	103.0	10.0	110.0
Cc1ccc(NC(=O)NNC(=O)C2CC(c3cccnc3)=NO2)cc1 (stereo not given)	1.1	-4.1	89.0	-5.0	92.0
COc1cc(OC)c(OC)cc1CNCCNC(=O)c1ccco1	4.6	-0.5	97.0	-2.0	98.0
S=c1nc(-c2cc(Cl)ccc2Cl)[nH][nH]1	2.2	5.1	103.0	0.0	106.0
SMILES	Apaf1 inhib	UBC13 polyUb	MEKK3 PB1 HTS	MEKK2mut PB1 HTS	MEKK2 WT-MEK5
CC(C)c1ccc(S(=O)(=O)/N=C2/C=CC(=O)c3ccccc32)cc1	71.7*	-68.9	104.0	3.0	101.0
Cc1nnc(N2CCOCC2)c2nn(-c3ccccc3)c(C)c12	-5.8	-1.0	114.0	3.0	105.0
Cc1nn(C)c(C(=O)NCc2ccc(Cl)cc2)c1Cl	21.1	15.5	110.0	0.0	107.0
CC1=Nc2ccccc2/C1=C\c1nc(-c2ccccc2)oc1O	19.1	-41.6	95.0	6.0	4.0*
Nc1ccc(S(=O)(=O)NNC(=O)C(=O)NNc2ccccn2)cc1	-7.3	93.4*	nt	nt	nt
CCCCn1c(N)c(N(CC)C(=O)C(c2ccccc2)c2ccccc2)c(=O)[nH]c1=O	-5.3	-3.9	82.0	64.0*	100.0
C#CCOCCOCCOCCNc1nc(N2CCN(C(=O)[C@H]([C@@H](C)CC)n3cc(CCCCN)nn3)CC2)nc(N2CCN(C(=O)[C@H](CCCCN)n3cc(CCC(=O)O)nn3)CC2)n1	2.5	-5.3	nt	nt	nt
CC(C)N1CCc2c(sc(NC(=O)c3ccc4ccccc4c3)c2C(N)=O)C1	12.5	22.6	103.0	14.0	134.0*
NC(=O)[C@@H]1CCCN1Cc1c(C(=O)N2CCc3ccccc3C2)nc2ccc(Cl)cn12	9.2	1.1	97.0	4.0	103.0
COc1ccc(C2=NN(C(=O)CSc3nc4ccccc4s3)C(c3ccc(F)cc3)C2)cc1 (stereo not given)	22.4	-20.4	86.0	-2.0	83.0
COc1ccccc1C(=O)Nc1ccc2c(c1)nc1n2CCN(C2CCCCC2)C1	23.1	0.4	92.0	12.0	-12.0*
COc1ccc(CCN(C)CC(O)COC(c2ccc(F)cc2)c2ccc(F)cc2)cc1OC (stereo not given)	nt	nt	101.0	13.0	145.0*
Nc1cc(OCC(F)(F)F)cc([N+](=O)[O-])c1	4.8	-5.5	103.0	1.0	103.0
CC(C)[C@H](NC(=O)c1c(F)cccc1F)C(=O)Nc1cccc(Br)c1	6.7	-0.9	100.0	2.0	101.0
CCOc1ccc2nc(N3CCCC(C(=O)NCCCN4CC(C)CC(C)C4)C3)sc2c1 (stereo not given)	19.5	18.2	107.0	16.0	142.0*
CC(C)CN1CCC(=O)N([C@H](COc2ccccc2)c2ccccc2)CC1	15.8	0.4	99.0	-7.0	93.0
COc1ccc(OC)c(S(=O)(=O)Nc2cccc3ccccc23)c1	-3.5	2.1	nt	nt	nt
CSc1cccc(NC(=S)N(CCCN2CCCC2)Cc2cccs2)c1	-15.1	17.0	104.0	6.0	119.0
CCCn1nc(C(=O)Nc2ccc(N3CCOCC3)cc2)c2ccccc2c1=O	5.2	-5.0	nt	nt	nt
CC1CC(C)CN(CCCNC(=O)C2CCN(c3nnc(-n4cccc4)s3)CC2)C1 (stereo not given)	9.1	14.7	100.0	20.0	155.0*
CCC/C=C1/CCCOC(C(=O)NCc2ccccc2)(C(F)(F)F)C1 (stereo not given)	8.7	-10.3	98.0	0.0	98.0
Cc1ccccc1Nc1nnc(SCc2cc(=O)n3ccsc3n2)s1	-0.8	3.2	103.0	6.0	104.0
